The text below walks through data of ChEMBL document CHEMBL4177540, “Corymbulosins D-H, 2-Hydroxy- and 2-Oxo-clerodane Diterpenes from the Bark of Laetia corymbulosa” (J Nat Prod, 2017).

SMILES strings stand for the structures.

What all share (type): functional, cell-based
The subject of one test is MDA-MB-231. The test is described as follows: Antiproliferative activity against human MDA-MB-231 cells incubated for 72 hrs by SRB assay. Conditions: MDA-MB-231, 72 h. (The SRB assay estimates cell density from bound dye.)
Another test deals with KB. Kind of test: Antiproliferative activity against human KB cells incubated for 72 hrs by SRB assay.
In a further test the test system is MCF7. Kind of test: Antiproliferative activity against human MCF7 cells incubated for 72 hrs by SRB assay. To be noted: MCF7, 72 h. The gist of the method:
(§1)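 Cells in RPMI-1640 with 2 mM L-glutamine, 25 mM HEPES, 10% FBS, streptomycin and penicillin. Seeded at 4,000−12,000 cells per well, then exposed to compound for 72 h. Fixed with 10% trichloroacetic acid, stained with 0.04% SRB, dye taken up in 10 mM Tris base, absorbance read at 515 nm. IC50 is 50% reduction versus untreated cells, from at least three independent experiments run in duplicate.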

The next test deals with A549. The test is described as follows: Antiproliferative activity against human A549 cells incubated for 72 hrs by SRB assay. To be noted: A549, 72 h.
Test [1] in a line: Antiproliferative activity against human KBVIN cells incubated for 72 hrs by SRB assay. The essentials: as §1

As to `C=CC(=C)CC[C@]1(C)[C@H](C)C[C@H](OC(=O)/C=C\C=C/CCCCC)[C@@]23C(=C[C@@H](O)C[C@@H]12)[C@@H](OC(C)=O)O[C@H]3OC(C)=O`, the IC50 with MDA-MB-231 worked out at 5.1 µM; in the test with KB it was 4.9 µM; in the test with MCF7, 5.2 µM; in the test on A549, 4.8 µM; in test [1], 4.8 µM.

For `C=CC(=C)CC[C@]1(C)[C@H](C)C[C@H](OC(=O)CCCCCCCCC)[C@@]23C(=C[C@H](O)C[C@@H]12)[C@@H](OC(C)=O)O[C@H]3OC(C)=O`, the IC50 in the test with MDA-MB-231 stood at 5.2 µM; in the test on KB, 5 µM; in the test on MCF7, 5 µM; in the test on A549, 4.7 µM; in test [1], 4.9 µM.

`C=CC(=C)CC[C@]1(C)[C@H](C)C[C@H](OC(=O)/C=C\C=C/CCCCC)[C@@]23C(=C[C@H](O)C[C@@H]12)[C@@H](OC(C)=O)O[C@H]3OC(C)=O`: the IC50 in the test on MDA-MB-231 is 4.8 µM; in the test with KB, 4.8 µM; with MCF7 it was 4.8 µM; with A549, 4.6 µM; in test [1], 4.9 µM.

Regarding `C=CC(=C)CC[C@]1(C)[C@H](C)C[C@H](OC(=O)CCCCCCCCC)[C@@]23C(=CC(=O)C[C@@H]12)[C@@H](OC(C)=O)O[C@H]3OC(C)=O`, the IC50 with MDA-MB-231 is over 10 µM; with KB it was 5.9 µM; in the test on MCF7, 8.3 µM; in the test with A549, over 10 µM; in test [1] it was 9.8 µM.

`C=CC(=C)CC[C@]1(C)[C@H](C)C[C@H](OC(=O)CCCCCCCCC)[C@@]23C(=C[C@@H](O)C[C@@H]12)[C@@H](OC(C)=O)O[C@H]3OC(C)=O`: the IC50 in the test with MDA-MB-231 stood at 5.4 µM; with KB it was 4.5 µM; in the test with MCF7, 5.4 µM; in the test with A549, 5.3 µM; in test [1] it was 4.8 µM.

Turning to `C=CC(=C)CC[C@]1(C)[C@H](C)C[C@H](OC(=O)CCCCCCC)[C@@]23C(=C[C@H](O)C[C@@H]12)[C@@H](OC(C)=O)O[C@H]3OC(C)=O`, the IC50 came to 5.1 µM in the test with MDA-MB-231; 5 µM in the test with KB; 4.9 µM with MCF7; 4.7 µM with A549; 4.9 µM in test [1].

Usually IC50 stands for the concentration that gives 50% inhibition. Low readings indicate inhibition by little substance, high ones a need for much substance.
